Measured values from PubChem BioAssay AID1800 (The Scripps Research Institute Molecular Screening Center, 2009).
Out of some 290,000 compounds screened, about 1,600 (0.55%) were called active. For the sample, actives were picked, then their nearest neighbours and some compounds at random. Unmarked numbers belong to inactive results.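 How the source made its calls: active means inhibition above the mean of all tested compounds plus 3 SD, set per campaign (cut at about 35% in these data); inactive means the rest.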

Test system: Hepatitis C virus NS3 helicase
Experiment: inhibitors of HCV NS3 helicase, primary screen, biochemical, Cy5 molecular beacon fluorescence (AID 1800);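 further: 0% = DMSO wells and 100% = thioflavine S control wells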
Details: NS3 helicase DNA unwinding, at 10.9 µM, hits give high values
Summary of the method: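 System: Hepatitis C virus NS3 helicase domain fragment enzyme | Reagent: Annealed dual-labelled DNA beacon duplex, ATP-started | Compound dosing: 10.9 µM single point, 0.8% DMSO | Incubation: 1 h reaction at 25 °C, ATP-initiated | Technique: Cy5 fluorescence | Evaluation: Percent inhibition from t60/t0 fluorescence ratio | Benchmarks: Low DMSO, high thioflavine S at 110 µM | Replication: Singlicate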

SMILES	inhibition
CN(c1ccccc1)S(=O)(=O)c1ccc(C(=O)NCCc2ccccc2)cc1	-7.81%
COC(=O)C1=C(O)/C(=C/c2ccc(OCC(=O)Nc3ccccc3)cc2)N=C1C	-4.57%
COC(=O)C1=C(C)N(c2ccc(Br)cc2)C(=O)/C1=C\c1ccco1	17.4%
CC(=O)Oc1cccc(N2C(=O)C3CC=C(Cl)CC3C2=O)c1 (stereo not given)	6.02%
Cc1ccc(C(c2nnnn2CS(=O)(=O)c2ccc(C)cc2)N2CCC(C)CC2)cc1 (stereo not given)	-6.3%
CCOc1cc(-c2noc(CCCC(=O)NC3CCCCC3)n2)ccc1OC	-0.34%
COC(=O)c1cc(S(=O)(=O)N2CCN(c3cc(C)ccc3C)CC2)c[nH]1	-25.3%
COC(=O)c1cnn2c(C(F)(F)F)cc(-c3ccco3)nc12	18.2%
COCn1c(C(O)c2ccccc2)cc2ccccc21 (stereo not given)	-4.17%
CCOc1ccc(S(=O)(=O)N2CCC(C(=O)NCc3ccccn3)CC2)cc1Cl	4.14%
CCn1cc(C(=O)OCC(=O)Nc2cccc(C)c2)c(=O)c2ccc(C)nc21	4.57%
COCCCNS(=O)(=O)c1cccc(S(=O)(=O)c2cccc(S(=O)(=O)NCCCOC)c2)c1	3.55%
COc1cccc(NC(=O)CSc2nnc(Cc3ccc(OC)c(OC)c3)o2)c1	-10.1%
COc1ccc(-c2cc(C(=O)N3CCN(Cc4ccc5c(c4)OCO5)CC3)on2)cc1OC	-19.4%
O=C(c1ccc(F)cc1)n1c(=S)nc2ccccn21	12%
Cc1ccc(C)c(-n2c(SCC(=O)O)nc3sc4c(c3c2=O)CCCC4)c1	37.1% (active)
Cc1cccc(N(C)C(=O)c2cc(S(=O)(=O)N3CCCCC3)c[nH]2)c1	-16.4%
Cc1cccc(NC(=O)CCn2c(=O)oc3ccccc32)c1	-6.84%
O=c1[nH]c(SCc2ccccc2)nnc1-c1ccccc1	35.9%
O=c1nc2s/c(=C\c3ccco3)c(=O)n2nc1Cc1ccccc1	45.8% (active)
O=C(CCl)NNc1nc(-c2ccccc2)c2cc(Cl)ccc2n1	3.47%
NC(=O)C1CCN(CC(O)CSc2ccc(F)cc2)CC1 (stereo not given)	3.59%
S=C(NCCc1ccccc1)N1CCCCC1	40.9% (active)

SMILES	inhibition
CCSc1nc2sc3c(c2c(=O)n1-c1ccc(C)cc1)CCN(C)C3	-28.2%
CNS(=O)(=O)c1cccc(C(=O)NCC2CCCCC2)c1	-9.16%
Cc1ccc(OCc2cc(C(=O)N(C)CCn3ccnc3C)no2)cc1C	-14.7%
O=C(O)C(c1ccccc1)N1C(=O)/C(=C\c2ccc(-c3cccc(Cl)c3)o2)SC1=S (stereo not given)	8.54%
COc1ccc(/C=C(/NC(=O)c2ccco2)C(=O)Nc2ccc(C(C)=O)cc2)cc1	2.61%
COc1ccccc1-n1c(SCC(=O)O)nc2sc3c(c2c1=O)CCC3	5.31%
CC(NS(=O)(=O)c1ccc(OCC(=O)N2CCCC2)cc1)c1ccccc1 (stereo not given)	-5.83%
CCOC(=O)/C=c1\s/c(=C\c2ccc(C#N)cc2)c(=O)n1CC(=O)Nc1cccc(C)c1C	12.5%
O=C(CSc1nnc(Nc2ccccc2)s1)Nc1cccnc1Cl	4.07%
Cc1cc2c(cc1C)N(C(=O)CN1C(=O)c3ccccc3C1=O)C(C)(C)c1ssc(=S)c1-2	-5.01%
O=C(CN1CCN(CC(=O)Nc2ccc3c(c2)OCO3)CC1)Nc1ccc(F)cc1	2%
Cc1cc(S(=O)(=O)N2CCOCC2)ccc1OCC(=O)N1CCOCC1	-4.99%
COc1ccc(CCn2c(=N)c(C(=O)NCC3CCCO3)cc3c(=O)n4cccc(C)c4nc32)cc1OC (stereo not given)	0.37%
CN1CCN(/N=C/c2ccc(-c3ccc([N+](=O)[O-])cc3)o2)CC1	-1.77%
CN1C(=O)/C(=C\c2ccc(-c3ccccc3)o2)SC1=S	23.6%
COc1ccc(C(=O)C2CCCN(C(=O)c3ccc(OC)o3)C2)c(C)c1 (stereo not given)	-2.85%
Cc1occc1C(=O)N/N=C/c1ccc(-c2cccc([N+](=O)[O-])c2)o1	45.3% (active)
O=c1[nH]c(/C=C\c2cccc(C(F)(F)F)c2)nc(O)c1[N+](=O)[O-]	47.4% (active)
Cc1cc(NC(=O)CSc2nnc(Nc3ccccc3F)s2)no1	-0.95%
COc1ccc(-c2ocnc2C(=O)Nc2ccc3c(c2)CCC3)cc1	-14.4%
COc1cc(C(=O)Nc2oc(-c3ccccc3)c(-c3ccccc3)c2C#N)cc(OC)c1OC	-0.57%
Cc1ccc(Nc2c3c(nc4ccccc24)CCC3)cc1	-35.6%
CC(=O)NN1C(=O)c2ccccc2NC1c1ccccc1 (stereo not given)	-4.55%

SMILES	inhibition
COC(=O)COc1ccc2c(c1C)O/C(=C\c1ccco1)C2=O	90.2% (active)
CCC1C/C(=C/c2cccs2)C(=O)/C(=C/c2cccs2)C1 (stereo not given)	44.1% (active)
COc1cccc(NC(=O)c2ccccc2N(Cc2ccccc2)S(C)(=O)=O)c1	0.24%
Cc1ccc(Nc2nnc(SCc3ccccc3)s2)cc1	-1.63%
Clc1ccccc1CSc1nnc(-c2ccco2)c(-c2ccco2)n1	53.8% (active)
Cc1ccc(Nc2nnc(SCC(=O)c3cc4ccccc4o3)s2)cc1C	13.9%
Cc1ccc(S(=O)(=O)NCCC(=O)Nc2cccc(S(N)(=O)=O)c2)cc1C	-12.2%
Cc1cccc(NC(=O)c2sc3nc4c(c(-c5ccco5)c3c2N)CCC4)c1	93% (active)
CCc1ccc(NC(=O)Nc2ccncc2)cc1	-8.08%
CCOc1ccc(C2C3=C(CCCC3=O)N(CC(=O)O)C3=C2C(=O)CCC3)cc1	59.8% (active)
CN(CC1CCCO1)S(=O)(=O)c1ccc(C(=O)Nc2ccc([N+](=O)[O-])cc2)cc1 (stereo not given)	-4.51%
Cc1ccccc1NC(=O)CN1C(=O)N/C(=C\c2cccn2-c2cccc(C(=O)O)c2)C1=O	21.8%
O=C(Oc1ccc(F)cc1)N1CCOCC1	4.09%
COc1ccc(C)cc1-n1nnnc1SCC(=O)c1cc(C)n(Cc2ccco2)c1C	52.1% (active)
Brc1ccccc1C1Nc2cccc3cccc(c23)N1	53.8% (active)
O=C(CCl)NNc1cccc(Cl)n1	60.9% (active)
CS(=O)(=O)N1CCN(CC(=O)NC2CCCC2)CC1	2.51%
CCOC(=O)c1ccccc1N1C(=O)C2Sc3[nH]c(=O)sc3C(/C=C/c3ccccc3)C2C1=O (stereo not given)	37.9% (active)
O=C1N/C(=C/c2cccn2-c2ccccc2)C(=O)N1c1cccc(Cl)c1	43% (active)
COC(=O)CN1C(=O)C(O)=C(C(C)=O)C1c1ccc([N+](=O)[O-])cc1 (stereo not given)	-0.09%
Cc1ccc(C(=O)CSc2ccccc2C(=O)O)cc1	2.55%
O=C1OC(c2ccc(Cl)cc2)=N/C1=C\c1cccnc1	5.47%
O=c1cc(O)c(-c2cccc(C(F)(F)F)c2)c(Cl)[nH]1	13.8%

SMILES	inhibition
CCOC(=O)c1c(N)nn(C(=O)c2ccccc2)c1-c1ccccc1	-7.63%
CC(=O)Nc1ccc(NC(=O)CSc2ncnc3c2cnn3Cc2ccccc2)cc1	-5.31%
C=CCOc1ccc(/C=C2/C(=O)ON=C2C)cc1OCC	16.9%
C=CCSc1nsc(NC(=O)Nc2cccc(C(C)=O)c2)n1	-3.05%
CC(C)(C)NC(=O)CSc1nnc(NC(=O)CCc2ccccc2)s1	-6.73%
CCn1c(C)c(C)c2cc(C(=O)N3CCN(c4cccc(C)c4C)CC3)ccc21	2.52%
CSc1ccccc1OCc1cc(C(=O)N(C)CCc2c(C)n[nH]c2C)no1	11.5%
COc1cc(/C=C2/C(=O)NN(c3cccc(Cl)c3)C2=O)cc(Br)c1O	64.2% (active)
COc1cc(C2CC(=O)N3CN(Cc4ccccc4)CSC3=C2C#N)ccc1OCc1ccccc1 (stereo not given)	52.1% (active)
CCC1(C(=O)c2ccccc2)C(c2cccc([N+](=O)[O-])c2)C1(C(=O)OC)C(=O)OC (stereo not given)	-10.6%
O=C(CCCN1C(=O)/C(=C\c2ccccc2)SC1=S)Nc1ccccc1O	-2.1%
CC(C)=N/N=C1/NC(=O)C(Cc2ccccc2)S1 (stereo not given)	12.1%
Cc1cccc(-n2ncc(Cl)c(Cl)c2=O)c1	10.4%
O=C(CCCN1C(=O)/C(=C/c2ccco2)SC1=S)Nc1ccccc1	34.7%
CN(C(=O)COC(=O)c1cc(-c2ccco2)nc2ccccc12)C1CCS(=O)(=O)C1 (stereo not given)	20.9%
COc1nnc(-c2ccc(C)c(S(=O)(=O)N(C)C)c2)c2ccccc12	-1.73%
CCOc1cc(C2C(C(=O)c3ccco3)=C(O)C(=O)N2Cc2ccccc2)ccc1O (stereo not given)	9.26%
O=C(CCCN1C(=O)/C(=C\c2ccco2)SC1=S)Nc1cccc2ccccc12	40.1% (active)
COc1ccccc1NC(=O)Nc1nnc(Cc2ccc(F)cc2)s1	-6.22%
O=C(NC(=S)Nc1ccccc1N1CCCCC1)c1ccc(F)cc1	1.82%
Cc1cc2nc3c(=O)n(Cc4ccccc4)c(=O)[nH]c3nc2cc1N	-1.52%
